Only some compounds are listed: those with a hit (about 4.9% of all), similar ones and a draw of the others.
WT yeast gro inh = growth inhibition of WT yeast, mitochondrial fusion screen; mitochondrial fusion phenotypic screen, WT strain; inhibition, % at 10 µM; 190,000 compounds, 2.1% hits; in the data active = inhibition above about 58%; tested in S. cerevisiae
RAM inhibit = yeast RAM network inhibition | inhibition, % at 50 µM | 190,000 compounds, 1.8% hits | S. cerevisiae dse1pr::URA3 reporter, 5-FOA growth OD615, 2 d; analog-sensitive cbk1-as2 kinase mutant strain;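 active = inhibition above a set limit, 3 SD over mean compound inhibition, cut at about 8.4% in these data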;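 note: 0% = DMSO-only wells with no growth and 100% = 10 µM 1-NA-PP1 full growth; inhibition rescues growth on 5-FOA so higher OD means more RAM inhibition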
NPY Y2 blocker = antagonists of human neuropeptide Y receptor Y2; P49146; NPY-Y2 expressing cells, antagonist mode; inhibition, % at 2.7 µM; 140,000 compounds, 0.99% hits; AID 793; in the data active = inhibition above about 17%;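 note: 0% = vehicle with agonist challenge and 100% = reference antagonist with challenge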
Target sequence (P49146 whole entry, looked up): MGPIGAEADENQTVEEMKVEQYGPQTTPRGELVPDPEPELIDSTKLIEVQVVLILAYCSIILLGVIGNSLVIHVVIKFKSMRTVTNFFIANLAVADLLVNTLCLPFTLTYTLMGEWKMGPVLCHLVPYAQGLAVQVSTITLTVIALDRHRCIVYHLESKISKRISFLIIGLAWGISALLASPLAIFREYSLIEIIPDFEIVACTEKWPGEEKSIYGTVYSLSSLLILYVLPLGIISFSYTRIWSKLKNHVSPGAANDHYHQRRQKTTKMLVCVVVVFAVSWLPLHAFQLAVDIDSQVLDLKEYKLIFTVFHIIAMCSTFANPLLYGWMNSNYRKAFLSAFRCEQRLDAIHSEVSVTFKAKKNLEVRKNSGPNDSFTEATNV
NPY2 pot ag = potentiators or agonists of human neuropeptide Y receptor Y2; cells expressing NPY-Y2, potentiator/agonist read-out; 220,000 compounds, 0.45% hits; activation, % at 3.6 µM; in the data active = activation above about 27%;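 note: cells stimulated with NPY near EC25 plus isoproterenol at EC100; 0% = vehicle plus submaximal agonist and 100% = vehicle plus saturating agonist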
NPY1 pot ag = potentiators or agonists of human neuropeptide Y receptor Y1; P25929; NPY-Y1 expressing cells, potentiator/agonist activation; activation, % at 3.6 µM; 220,000 compounds, 0.37% hits; AID 1304; in the data active = activation above about 33%, passing the limit was not always enough;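 note: cells stimulated with NPY at EC10 then isoproterenol at EC100; 0% = low agonist plus stimulus and 100% = saturating agonist plus stimulus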
NPY-Y1 antag = antagonists of human neuropeptide Y receptor Y1; P25929; HEK293-CNG Y1 cells, membrane potential fluorescence; NPY at EC95, then isoproterenol; 200,000 compounds, 1% hits; inhibition, % at 3.6 µM; AID 1040;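 active = inhibition above the campaign mean inhibition of all tested compounds plus 3 SD, cut at about 20% in these data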;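 note: 0% = DMSO wells given NPY plus isoproterenol and 100% = isoproterenol alone without NPY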
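Material: Y1- and CNG-channel-expressing HEK293 cells / Probe or stimulus: NPY 25 nM then isoproterenol 1 µM plus Ro 20-1724 25 µM / Doses: 3.6 µM single dose, DMSO 0.4% / Schedule: compound incubation 1 h at room temperature, readout 45 min post-stimulation / Signal: membrane potential fluorescence / Benchmarks: isoproterenol-only wells as full block versus NPY-plus-isoproterenol wells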
* hit, by the source's call; . = no result shown.

SMILES	WT yeast gro inh	RAM inhibit	NPY Y2 blocker	NPY2 pot ag	NPY1 pot ag	NPY-Y1 antag
COc1ccc(C(=O)/C=C/c2cccs2)c(OC(=O)c2cccc([N+](=O)[O-])c2)c1	17	9.3*	2	-21	-14	8
Cc1ccc2cc(C#N)c(N3CCCC3)nc2c1C	-5	5	2	3	10	-7
CCn1c(SCC(=O)N2CCN(c3cccc(Cl)c3)CC2)nc2ccccc2c1=O	11	3	24*	-9	-35	24*
Oc1ccccc1CN1CCC(C(O)(c2ccccc2)c2ccccc2)CC1	9	-1	5	-5	-31	9
CCCNC(=O)c1ccc2c(c1)C1C3CCC(C3)C1C(c1ccccc1)N2 (configuration not stated)	62*	2	2	-5	1	7
COc1cc2c(cc1OC)-c1cc3ccc4c(c3c[n+]1CC2)OCO4	60*	1	3	5	-1	4
CC1(c2ccc(OCC#N)cc2)C=C(c2ccc(OCC#N)cc2)n2nc(C(F)(F)F)nc2N1 (configuration not stated)	-1	6	3	9	-23	5
CSc1ncccc1C(=O)N1CCCC(C(=O)c2cc(F)ccc2F)C1 (configuration not stated)	-10	0	.	-14	-1	1
Cc1cc(OCCn2cnc3ccccc3c2=O)ccc1[N+](=O)[O-]	1	2	6	7	-14	-2
Cc1ccc(NS(=O)(=O)c2cc(C(=O)Nc3cccc([N+](=O)[O-])c3)ccc2C)cc1	64*	3	1	8	16	-9
CCCCc1ccc(NC(=S)N2CCCC(C)C2)cc1 (configuration not stated)	75*	1	.	-3	2	8
COc1ccc(C(=O)/C=C/c2ccc(F)cc2)c(OC(=O)c2ccc([N+](=O)[O-])cc2)c1	-1	2	3	-22	-4	-1
OC(COCc1ccc(Cl)cc1)CN1CCN(CC(O)COCc2ccc(Cl)cc2)CC1 (configuration not stated)	58*	1	1	14	-6	0
C=CCc1cccc2cc(C(=O)Nc3ccccc3C(=O)O)c(=O)oc12	2	2	.	45*	28	-3
O=C(CSc1n[nH]c(-c2ccccc2)n1)Nc1ccc(N2CCOCC2)cc1	0	3	.	-8	-8	3
Cc1cc(=O)n2nc(N3CCC(C(=O)N4CCN(Cc5ccccc5)CC4)CC3)sc2n1	-3	0	6	-15	-8	4
Cc1ccc2oc(C(=O)NCc3ccc4c(c3)OCO4)c(C)c2c1	20	8	15	-20	-20	3
COc1ccccc1NC(=O)C1=C(C)NC(SCC(=O)c2ccc(C)cc2)=C(C#N)C1c1ccco1 (configuration not stated)	-1	8.8*	7	-20	-10	4
COc1cc(NC(=O)CN(c2ccc(C)cc2)S(=O)(=O)c2c(C)nn(C)c2C)cc(OC)c1	-3	5	1	1	6	-3
COc1cc(CCCN2C(=S)NC[C@H]2Cc2ccc(O)cc2)cc(OC)c1OC	-9	3	.	-8	6	-3
Cc1nonc1C1CCCN1Cc1cn[nH]c1-c1ccc(-c2ccccc2)cc1 (configuration not stated)	58*	0	.	-17	-6	-1
CCn1cc(C(=O)NCCc2ccccc2)c(=O)c2cc(F)c(N3CCN(C)CC3)cc21	62*	2	-2	20	13	0
Cc1ccc(Cn2ccc(=O)c(OCc3c(Cl)cccc3Cl)c2C)cc1	77*	-1	13	-8	-48	13
CC(C)=CCC/C(C)=C/COc1ccc2ccc(=O)oc2c1	61*	1	.	-13	-17	12
COc1ccc(-c2cc(N)n(S(=O)(=O)c3c(F)c(F)c(F)c(F)c3F)n2)cc1OC	31	2	99*	-27	-90	87*
SMILES	WT yeast gro inh	RAM inhibit	NPY Y2 blocker	NPY2 pot ag	NPY1 pot ag	NPY-Y1 antag
O=C1c2ccccc2OC2(C=Cc3ccccc3O2)N1Cc1ccccc1 (configuration not stated)	69*	2	5	0	11	0
CCCCNC(=O)CCCCC(=O)N/N=C/c1cccc(Cl)c1	-8	1	3	14	2	3
O=C(Nc1ccsc1C(=O)NC1CC1)c1ccccc1	-3	0	3	-1	-33	-2
CC(C)OC(=O)CSc1nc2cccnc2n1C1CCCCC1	-23	1	3	-15	-8	16
Cc1cc(C)c2c(SC(C)C)nc(N)nc2n1	.	.	.	-3	23	.
S=C(NCCc1ccccc1)NCCc1ccccc1	62*	0	-1	-7	-10	-3
COc1ccc(C(=O)Nc2nc3ccccc3s2)cc1OC	68*	1	.	6	12	6
CC(=O)c1ccc(OCC(=O)Nc2ccc3nc(C)sc3c2)cc1	-10	5	.	2	2	9
Cc1c(Cl)cccc1NC(=S)NCCc1ccccn1	.	.	.	-3	5	.
Cn1nc([N+](=O)[O-])nc1Sc1nnnn1-c1ccc(C(=O)O)cc1	-10	0	.	5	18	6
S=C(NCCc1ccccc1)Nc1ccccc1Cl	16	2	3	0	6	-3
N#Cc1cccc(NC(=O)COC(=O)c2ccccc2Sc2ccccc2C#N)c1	3	2	3	-6	2	0
O=C(Nc1ccc(Br)c(C(F)(F)F)c1)c1ccccc1	66*	1	1	-1	-23	1
Cc1ccc(SCC(=O)N2CCOCC2)cc1	-3	0	2	-4	5	-8
COc1ccc(NC(=O)CCCC2CCCCC2)cc1S(=O)(=O)N1CCCCC1	5	4	18*	-7	-17	29*
CCOC(=O)C1=C(C)N(CCCC(=O)O)C(=O)NC1c1ccccc1OS(=O)(=O)c1ccc(C)cc1 (configuration not stated)	-2	8.4*	3	-6	-8	-5
O=C(CCCCCn1c(=S)[nH]c2cc3c(cc2c1=O)OCO3)N1CCN(C(=O)c2ccco2)CC1	69*	2	0	-6	-13	5
Cc1ccc(-n2nc3c(c2NC(=O)c2ccc(Br)o2)CSC3)c(C)c1	19	4	3	1	-12	5
CCOC(=O)c1ccc(Oc2nc(NC(C)(C)C)nc(N(C)C)n2)cc1	65*	-1	7	8	11	-9
COc1ccc(CCNC(=O)c2ccc(Cl)cc2Cl)cc1	2	0	4	-16	5	5
O=C(O)CCCCCNC(=O)c1ccc(C(=O)NCCCCCC(=O)O)cc1	.	.	.	-6	-9	.
CCc1ccc(OCC(=O)NC(=S)Nc2ccc(C(=O)O)cc2)cc1	.	.	.	-13	-19	.
CC1=CC2=NC(=O)/C(=C\c3cn(C)c4ccccc34)C(=N)N2O1	15	2	.	-20	-22	11
CC(=O)NC1C(c2nc3ccccc3s2)=C(c2ccccc2)C(=O)N1c1ccc(C)cc1 (configuration not stated)	68*	3	0	6	18	-4
CC1CCCN(C2=C(Cl)C(=O)N(c3cccc(Cl)c3)C2=O)C1 (configuration not stated)	16	10*	3	-7	-7	6
C=C1/C(=C\C=C2/CCC[C@]3(C)[C@@H]([C@H](C)CCCC(C)(C)O)CC[C@@H]23)C[C@@H](O)C[C@@H]1O	94*	.	.	20	7	-1
